Published values pooled from the literature.
Lines come from different studies, so protocols differ. In brackets after ≈: the same amount, converted by molar mass.

With COc1ccc(C2CC(=O)c3c(O)cc(O)cc3O2)cc1O (stereo not drawn) the thermodynamic solubility was 9.33 µg/mL (shake flask; aqueous buffer; 24 h; pH 5; 25 °C).
With CC(=O)Nc1cc(Nc2cc(NC3CC3)n3ncc(C#N)c3n2)ccc1N(C)[C@H]1CCOC1 the kinetic solubility was 21 µg/mL (≈ 47 µM) (shake flask; PBS; 24 h; pH 7.4; 22 °C).
The solubility of COc1cccc2c(NCc3ccccc3)nc(-n3c(=O)oc4ccccc43)nc12 is reported as under 0.01 µg/mL (aqueous buffer; pH 6.2).
With CC(=O)N[C@@H](CCCNC(=N)N)C(=O)N[C@H]1CSSC[C@@H](C(=O)N[C@H](C(N)=O)[C@@H](C)O)NC(=O)[C@H](CCCNC(=N)N)NC(=O)[C@H](Cc2c[nH]cn2)NC(=O)[C@H](C)NC(=O)CNC(=O)[C@H](Cc2c[nH]c3ccccc23)NC(=O)[C@H](CC(=O)O)NC(=O)[C@H](CCC(N)=O)NC(=O)[C@H](Cc2c[nH]c3ccccc23)NC(=O)[C@H](C(C)C)NC1=O the thermodynamic solubility was over 1000 µM (absorbance; water).
For Brc1cccc2c(NCc3ccccc3)nc(NCc3ccccc3)nc12, the solubility was 0.42 µg/mL (aqueous buffer; pH 5).
With CC[C@H](C)[C@H](NC(=O)[C@H](Cc1ccccc1)NC(=O)[C@H](Cc1ccc(O)cc1)NC(=O)[C@@H]1CCCN1C(=O)[C@H](N)CCCCN)C(=O)N1CCC[C@H]1C(=O)N[C@@H](CC(C)C)C(=O)NCC(=O)N[C@H](CCCCN)C(=O)NCC(=O)N[C@@H](CCC(=O)O)C(=O)N[C@H](C(=O)N[C@@H](CC(N)=O)C(=O)N[C@@H](CC(C)C)[C@@H](O)CC(=O)N[C@H](C(=O)N[C@@H](C)C(=O)N[C@@H](CCC(=O)O)C(=O)N1CCC[C@@H]1C(=O)N[C@@H](CCCCNC(=O)CCC(=O)O[C@H]1CC[C@@]2(C)C(=CC[C@H]3[C@@H]4CC[C@H]([C@H](C)CCCC(C)C)[C@@]4(C)CC[C@@H]32)C1)C(N)=O)C(C)C)C(C)C the thermodynamic solubility was 951 µg/mL (aqueous buffer; pH 6.5).
The solubility of Brc1cccc(Nc2nc(NCc3ccccc3)c3ccccc3n2)c1 is reported as under 0.01 µg/mL (aqueous buffer; pH 7.4).
CC[C@H](C)[C@H](NC(=O)[C@H](Cc1ccccc1)NC(=O)[C@@H](CCCCN)NC(=O)[C@@H]1CCCN1C(=O)[C@@H](N)Cc1ccc(O)cc1)C(=O)N1CCC[C@H]1C(=O)N[C@@H](CC(C)C)C(=O)NCC(=O)N[C@H](CCCCN)C(=O)NCC(=O)N[C@@H](CCC(=O)O)C(=O)N[C@H](C(=O)N[C@@H](CC(N)=O)C(=O)N[C@@H](CC(C)C)[C@@H](O)CC(=O)N[C@H](C(=O)N[C@@H](C)C(=O)N[C@@H](CCC(=O)O)C(=O)N1CCC[C@@H]1C(=O)N[C@@H](CCCCNC(=O)CCC(=O)O[C@H]1CC[C@@]2(C)C(=CC[C@H]3[C@@H]4CC[C@H]([C@H](C)CCCC(C)C)[C@@]4(C)CC[C@@H]32)C1)C(N)=O)C(C)C)C(C)C has a thermodynamic solubility of over 3000 µg/mL (aqueous buffer; pH 6.5).
CC(=O)Oc1ccccc1C(=O)O gave a thermodynamic solubility of 158000 µg/mL (aqueous buffer; 72 h; pH 6.8; 37 °C).
With O=C(O)Cc1ccccc1Nc1c(Cl)cccc1Cl the solubility was 199 µM (PBS; pH 7.4).
The thermodynamic solubility of CC[C@H](C)[C@H](NC(=O)[C@H](Cc1ccccc1)NC(=O)[C@H](Cc1ccc(O)cc1)NC(=O)[C@@H](CCCCN)NC(=O)[C@@H](N)Cc1ccc(O)cc1)C(=O)N1CCC[C@H]1C(=O)N[C@@H](CC(C)C)C(=O)NCC(=O)N[C@H](CCCCN)C(=O)NCC(=O)N[C@@H](CCC(=O)O)C(=O)N[C@H](C(=O)N[C@@H](CC(N)=O)C(=O)N[C@@H](CC(C)C)[C@@H](O)CC(=O)N[C@H](C(=O)N[C@@H](C)C(=O)N[C@@H](CCC(=O)O)C(=O)N1CCC[C@@H]1C(=O)N[C@@H](CCCCNC(=O)CCC(=O)O[C@H]1CC[C@@]2(C)C(=CC[C@H]3[C@@H]4CC[C@H]([C@H](C)CCCC(C)C)[C@@]4(C)CC[C@@H]32)C1)C(N)=O)C(C)C)C(C)C is reported as under 1 µg/mL (aqueous buffer; pH 6.5).
The solubility of Brc1ccccc1CNc1nc(NCc2ccccc2)c2ccccc2n1 is reported as 0.24 µg/mL (aqueous buffer; pH 6.2).
CCCn1nc(C(=O)N2CCCCC2)c2c1CCC(N(C)Cc1ccc(F)cc1)C2 (stereo not drawn) has a thermodynamic solubility of 2400 µM (PBS; 16 h; pH 7.4).
CC[C@H](C)[C@H](NC(=O)[C@@H](CCCCN)NC(=O)[C@H](Cc1ccc(O)cc1)NC(=O)[C@@H]1CCCN1C(=O)[C@@H](N)Cc1ccc(O)cc1)C(=O)N1CCC[C@H]1C(=O)N[C@@H](CC(C)C)C(=O)NCC(=O)N[C@H](CCCCN)C(=O)NCC(=O)N[C@@H](CCC(=O)O)C(=O)N[C@H](C(=O)N[C@@H](CC(N)=O)C(=O)N[C@@H](CC(C)C)[C@@H](O)CC(=O)N[C@H](C(=O)N[C@@H](C)C(=O)N[C@@H](CCC(=O)O)C(=O)N1CCC[C@@H]1C(=O)N[C@@H](CCCCNC(=O)CCC(=O)O[C@H]1CC[C@@]2(C)C(=CC[C@H]3[C@@H]4CC[C@H]([C@H](C)CCCC(C)C)[C@@]4(C)CC[C@@H]32)C1)C(N)=O)C(C)C)C(C)C gave a thermodynamic solubility of over 2440 µg/mL (aqueous buffer; pH 6.5).
CC(=O)N[C@@H](CCCNC(=N)N)C(=O)N[C@H]1CSSC[C@@H](C(=O)N[C@H](C(N)=O)[C@@H](C)O)NC(=O)[C@H](CCCNC(=N)N)NC(=O)[C@H](Cc2c[nH]cn2)NC(=O)[C@H](C)NC(=O)CNC(=O)[C@H](Cc2c[nH]c3ccccc23)NC(=O)[C@H](CC(=O)O)NC(=O)[C@H](CCC(N)=O)NC(=O)[C@H](Cc2cn(C)c3ccccc23)NC(=O)[C@H](C(C)C)NC1=O has a thermodynamic solubility of over 1000 µM (absorbance; water).
